Measured values taken from ChEMBL document CHEMBL1127345, “Synthesis, binding properties, and 18F labeling of fluorocarazolol, a high-affinity beta-adrenergic receptor antagonist” (J Med Chem, 1994).

Experiments:
Mus musculus [1] = test: The in vivo tissue distribution of mouse bone with Propranolol administration after 60 min, value was fractional dose per fractional body weight of the organ; type: ADME, organism-based, Bone element; settings: 1 h
How it was run: (§1)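 Male CF-1 mice (25–30 g), anesthetised with 2 mg sodium pentobarbital ip 30 min before tracer. Where blocked, propranolol iv via tail vein (0.1 mL of […]; […]) about 30 min before tracer. Tracer given by tail vein, 0.1 mL at 1–2 mCi/mL. Mice killed by cervical dislocation at set times, organs weighed and counted. %ID/g × body weight/100 gives unitless uptake. Heart, brain, blood, lung, kidney, liver and bone n=5; average ± SD.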

Mus musculus [2] = test: The in vivo tissue distribution of mouse bone with Propranolol preadministration in 40 min, value was fractional dose per fractional body weight of the organ; type: ADME, organism-based, Bone element; how it was run: as §1
Mus musculus [3] = test: The in vivo tissue distribution of mouse heart with Propranolol preadministration in 10 min, value was fractional dose per fractional body weight of the organ; type: ADME, organism-based; how it was run: as §1
Mus musculus [4] = test: The in vivo tissue distribution of mouse heart with Propranolol preadministration in 120 min, value was fractional dose per fractional body weight of the organ; type: ADME, organism-based; settings: 2 h
How it was run: (§2)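 Male CF-1 mice (25–30 g) anaesthetised with 2 mg sodium pentobarbital ip; blocked group given 0.1 mL of […] propranolol iv via tail vein (200 μg, 6.6 mg/kg), tracer 30 min later. 0.1 mL of 1–2 mCi/mL [18F]-labelled enantiomer iv via tail vein; killed by cervical dislocation, organs weighed and counted against weighed standards. %ID/g × body weight/100 gives unitless uptake; five mice per point (heart, blood, lung, kidney, liver, bone); mean ± SD.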

Mus musculus [5] = test: The in vivo tissue distribution of mouse kidney with Propranolol administration after 180 min, value was fractional dose per fractional body weight of the organ; type: ADME, organism-based; settings: 3 h; how it was run: as §1
Mus musculus [6] = test: The in vivo tissue distribution of mouse kidney with Propranolol administration after 20 min, value was fractional dose per fractional body weight of the organ; type: ADME, organism-based
How it was run: (§3)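 Male CF-1 mice (25–30 g), given 2 mg sodium pentobarbital ip 30 min before tracer. Blocked groups received propranolol iv by tail vein, 0.1 mL of 1 mg/mL. About 30 min later, 0.1 mL of [18F]tracer (1–2 mCi/mL) was injected by tail vein. Mice were killed by cervical dislocation at set times, and organs were weighed and counted. Uptake is %ID/g × body weight/100, average ± SD; n=5 for heart, brain, blood, lung, kidney, liver and bone.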

Mus musculus [7] = test: The in vivo tissue distribution of mouse kidney with Propranolol administration after 40 min, value was fractional dose per fractional body weight of the organ; type: ADME, organism-based; how it was run: as §3
Mus musculus [8] = test: The in vivo tissue distribution of mouse kidney with Propranolol administration after 60 min, value was fractional dose per fractional body weight of the organ; type: ADME, organism-based; settings: 1 h; how it was run: as §2
Mus musculus [9] = test: The in vivo tissue distribution of mouse heart with Propranolol administration after 90 min, value was fractional dose per fractional body weight of the organ; type: ADME, organism-based; settings: 1.5 h; how it was run: as §1
Mus musculus [10] = test: The in vivo tissue distribution of mouse blood with Propranolol administration after 10 min, value was fractional dose per fractional body weight of the organ; type: ADME, organism-based; how it was run: as §1
Mus musculus [11] = test: The in vivo tissue distribution of mouse blood with Propranolol administration after 180 min, value was fractional dose per fractional body weight of the organ; type: ADME, organism-based; settings: 3 h; how it was run: as §3
Mus musculus [12] = test: The in vivo tissue distribution of mouse brain with Propranolol administration after 180 min, value was fractional dose per fractional body weight of the organ; type: ADME, organism-based; settings: 3 h; how it was run: as §3
Mus musculus [13] = test: The in vivo tissue distribution of mouse brain with Propranolol administration after 20 min, value was fractional dose per fractional body weight of the organ; type: ADME, organism-based; how it was run: as §1
Mus musculus [14] = test: The in vivo tissue distribution of mouse brain with Propranolol administration after 40 min, value was fractional dose per fractional body weight of the organ; type: ADME, organism-based; how it was run: as §1
Mus musculus [15] = test: The in vivo tissue distribution of mouse brain with Propranolol preadministration in 90 min, value was fractional dose per fractional body weight of the organ; type: ADME, organism-based; settings: 1.5 h; how it was run: as §1
Mus musculus [16] = test: The in vivo tissue distribution of mouse blood with Propranolol preadministration in 120 min, value was fractional dose per fractional body weight of the organ; type: ADME, organism-based; settings: 2 h; how it was run: as §2
Mus musculus [17] = test: The in vivo tissue distribution of mouse bone with Propranolol administration after 180 min, value was fractional dose per fractional body weight of the organ; type: ADME, organism-based, Bone element; settings: 3 h; how it was run: as §3
Mus musculus [18] = test: The in vivo tissue distribution of mouse lung with Propranolol administration after 180 min, value was fractional dose per fractional body weight of the organ; type: ADME, organism-based; settings: 3 h; how it was run: as §1
Mus musculus [19] = test: The in vivo tissue distribution of mouse lung with Propranolol administration after 20 min, value was fractional dose per fractional body weight of the organ; type: ADME, organism-based; how it was run: as §3
Mus musculus [20] = test: The in vivo tissue distribution of mouse liver with Propranolol administration after 40 min, value was fractional dose per fractional body weight of the organ; type: ADME, organism-based; how it was run: as §3
Mus musculus [21] = test: The in vivo tissue distribution of mouse brain with Propranolol administration after 120 min, value was fractional dose per fractional body weight of the organ; type: ADME, organism-based; settings: 2 h; how it was run: as §3
Mus musculus [22] = test: The in vivo tissue distribution of mouse liver with Propranolol administration after 60 min, value was fractional dose per fractional body weight of the organ; type: ADME, organism-based; settings: 1 h; how it was run: as §2
Mus musculus [23] = test: The in vivo tissue distribution of mouse bone without Propranolol preadministration in 10 min, value was fractional dose per fractional body weight of the organ
Mus musculus [24] = test: The in vivo tissue distribution of mouse lung without Propranolol preadministration in 90 min, value was fractional dose per fractional body weight of the organ; settings: 1.5 h
Mus musculus [25] = test: The in vivo tissue distribution of mouse heart without Propranolol preadministration in 20 min, value was fractional dose per fractional body weight of the organ
Mus musculus [26] = test: The in vivo tissue distribution of mouse heart without Propranolol preadministration in 90 min, value was fractional dose per fractional body weight of the organ; settings: 1.5 h
Mus musculus [27] = test: The in vivo tissue distribution of mouse brain without Propranolol preadministration in 60 min, value was fractional dose per fractional body weight of the organ; settings: 1 h
Mus musculus [28] = test: The in vivo tissue distribution of mouse liver without Propranolol preadministration in 20 min, value was fractional dose per fractional body weight of the organ
Mus musculus [29] = test: The in vivo tissue distribution of mouse liver without Propranolol preadministration in 40 min, value was fractional dose per fractional body weight of the organ
Mus musculus [30] = test: The in vivo tissue distribution of mouse lung without Propranolol preadministration in 120 min, value was fractional dose per fractional body weight of the organ; settings: 2 h
Mus musculus [31] = test: The in vivo tissue distribution of mouse blood without Propranolol preadministration in 60 min, value was fractional dose per fractional body weight of the organ; settings: 1 h
Mus musculus [32] = test: The in vivo tissue distribution of mouse liver without Propranolol preadministration in 180 min, value was fractional dose per fractional body weight of the organ; settings: 3 h

Row | Structure (SMILES) | Dose/organ (Mus musculus [1]) | Dose/organ (Mus musculus [2]) | Dose/organ (Mus musculus [3]) | Dose/organ (Mus musculus [4]) | Dose/organ (Mus musculus [5]) | Dose/organ (Mus musculus [6]) | Dose/organ (Mus musculus [7]) | Dose/organ (Mus musculus [8]) | Dose/organ (Mus musculus [9]) | Dose/organ (Mus musculus [10]) | Dose/organ (Mus musculus [11]) | Dose/organ (Mus musculus [12]) | Dose/organ (Mus musculus [13]) | Dose/organ (Mus musculus [14]) | Dose/organ (Mus musculus [15]) | Dose/organ (Mus musculus [16]) | Dose/organ (Mus musculus [17]) | Dose/organ (Mus musculus [18]) | Dose/organ (Mus musculus [19]) | Dose/organ (Mus musculus [20]) | other results
1 | CC(C[18F])NC[C@H](O)COc1cccc2[nH]c3ccccc3c12 (some centres undefined) | 1.1 | 0.71 | 1.1 | 0.45 | 0.35 | 2.19 | 1.64 | 1.28 | 0.35 | 0.39 | 0.15 | 0.09 | 0.78 | 0.64 | 0.8 | 0.52 | 2.72 | 0.72 | 3.26 | 1.66 | Dose/organ (Mus musculus [21]): 0.11; Dose/organ (Mus musculus [22]): 1.17; Dose/organ (Mus musculus [23]): 0.65; Dose/organ (Mus musculus [24]): 5.88; Dose/organ (Mus musculus [25]): 0.91; Dose/organ (Mus musculus [26]): 0.61; Dose/organ (Mus musculus [27]): 0.81; Dose/organ (Mus musculus [28]): 2.54; Dose/organ (Mus musculus [29]): 1.7; Dose/organ (Mus musculus [30]): 4.82; Dose/organ (Mus musculus [31]): 0.6; Dose/organ (Mus musculus [32]): 0.88
2 | CC(C[18F])NC[C@@H](O)COc1cccc2[nH]c3ccccc3c12 (some centres undefined) | 1.15 | 0.95 | 0.93 | 0.28 | 0.33 | 4.43 | 2.7 | 1.67 | 0.48 | 0.92 | 0.09 | 0.06 | 1.22 | 0.9 | 0.35 | 0.24 | 2.98 | 0.26 | 3.87 | 2.11 | Dose/organ (Mus musculus [21]): 0.12; Dose/organ (Mus musculus [22]): 1.61; Dose/organ (Mus musculus [23]): 0.67; Dose/organ (Mus musculus [24]): 1.55; Dose/organ (Mus musculus [25]): 0.81; Dose/organ (Mus musculus [26]): 0.46; Dose/organ (Mus musculus [27]): 0.37; Dose/organ (Mus musculus [28]): 4; Dose/organ (Mus musculus [29]): 3; Dose/organ (Mus musculus [30]): 1.29; Dose/organ (Mus musculus [31]): 0.42; Dose/organ (Mus musculus [32]): 0.78
